Test results from ChEMBL document CHEMBL6153064, “Structure-based discovery of novel diarylpyrimidines as potent and selective Non-Nucleoside reverse transcriptase inhibitors: From CH(CN)-Biphenyl-Diarylpyrimidines to CNNH2-Biphenyl-Diarylpyrimidines” (Eur J Med Chem, 2025).

How the values were obtained:
[1] = Acute toxicity in ICR mouse assessed as heart lesion at 2 g/Kg, po measured after 14 days; assay type: organism-based; settings: in vivo, 2000 mg/kg, 336 h, time 14 day
Summary of the method: (§1)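 ICR mice, female and male, received one oral 2 g/kg dose. On day 14 after dosing they were dissected, and organs were examined by histopathology against a control group.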

[2] = system: Human immunodeficiency virus 1; assay: Antiviral activity against HIV-1 harboring Y181C mutant infected in human MT4 cells […]; assay type: functional, organism-based; settings: Human immunodeficiency virus 1, MT4
[3] = Stability in human plasma assessed as parent compound remaining measured at 60 mins; assay type: ADME, cell-free; settings: read-out: Stability
[4] = biological target: Human immunodeficiency virus type 1 reverse transcriptase (Human immunodeficiency virus 1, UniProt Q72547); assay: Inhibition of wild type HIV-1 Reverse transcriptase
[5] = Acute toxicity in ICR mouse assessed as animal death at 2 g/Kg, po measured for 2 weeks; assay type: organism-based; settings: in vivo, 2000 mg/kg, 336 h
Summary of the method: (§2)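 Healthy female and male ICR mice were given a single oral dose of 2 g/kg. Growth, death and toxic symptoms were followed over 2 weeks and compared with a control group.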

[6] = system: Human immunodeficiency virus 1; assay: Potency index, ratio of Efavirenz EC50 to test compound EC50 for antiviral activity against HIV-1 harboring K103N mutant infected in human MT4 cells […]; assay type: functional
[7] = Acute toxicity in ICR mouse assessed as lung lesion at 2 g/Kg, po measured after 14 days; assay type: organism-based; settings: in vivo, 2000 mg/kg, 336 h, time 14 day; summary of the method: as §1
[8] = Acute toxicity in ICR mouse assessed as change in CREA level at 2 g/Kg, po measured after 14 days; assay type: organism-based; settings: in vivo, 2000 mg/kg, 336 h, time 14 day
Summary of the method: (§3)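 ICR mice of both sexes received a single oral 2 g/kg dose. On day 14 after dosing, blood was examined for ALT, AST, CREA, UREA and CKMB and compared with control groups.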

[9] = Stability in human plasma assessed as parent compound remaining measured at 15 mins; assay type: ADME, cell-free; settings: read-out: Stability
[10] = system: Human immunodeficiency virus 1; assay: Antiviral activity against wild type HIV-1 IIIB infected in human MT4 cells […]; assay type: functional, organism-based; settings: Human immunodeficiency virus 1, IIIB
[11] = Acute toxicity in ICR mouse assessed as brain lesion at 2 g/Kg, po measured after 14 days; assay type: organism-based; settings: in vivo, 2000 mg/kg, 336 h, time 14 day; summary of the method: as §1
[12] = Acute toxicity in ICR mouse assessed as spleen lesion at 2 g/Kg, po measured after 14 days; assay type: organism-based; settings: in vivo, 2000 mg/kg, 336 h, time 14 day; summary of the method: as §1
[13] = Acute toxicity in ICR mouse assessed as change in CKMB level at 2 g/Kg, po measured after 14 days; assay type: organism-based; settings: in vivo, 2000 mg/kg, 336 h, time 14 day; summary of the method: as §3
[14] = system: Human immunodeficiency virus 1; assay: Potency index, ratio of Efavirenz EC50 to test compound EC50 for antiviral activity against HIV-1 harboring Y188L mutant infected in human MT4 cells […]; assay type: functional
[15] = Stability in human plasma assessed as half life; assay type: ADME, cell-free
[16] = system: Human immunodeficiency virus 1; assay: Potency index, ratio of Nevirapine EC50 to test compound EC50 for antiviral activity against HIV-1 harboring E138K mutant infected in human MT4 cells […]; assay type: functional
[17] = Stability in human plasma assessed as parent compound remaining measured at 300 mins; assay type: ADME, cell-free; settings: read-out: Stability
[18] = Acute toxicity in ICR mouse assessed as adverse symptoms at 2 g/Kg, po measured for 2 weeks; assay type: organism-based; settings: in vivo, 2000 mg/kg, 336 h; summary of the method: as §2
[19] = Metabolic stability in human microsomes assessed as intrinsic clearance; assay type: ADME, Microsome; settings: read-out: CLH
Summary of the method: (§4)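 Incubation with human liver microsomes; half-life obtained from depletion fit (R² reported), intrinsic clearance expressed per mg microsomal protein (μL/min/mg) and scaled to liver (mL/min/kg).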

[20] = Acute toxicity in ICR mouse at 2 g/Kg, po measured for 2 weeks; assay type: organism-based; settings: in vivo, 2000 mg/kg, 336 h; summary of the method: as §2
[21] = Cytotoxicity against human MT4 cells by MTT assay; assay type: toxicity, cell-based
[22] = Stability in human plasma assessed as parent compound remaining measured immediately; assay type: ADME, cell-free; settings: read-out: Stability
[23] = Metabolic stability in human liver microsomes assessed as half life; assay type: ADME, Microsome; summary of the method: as §4
[24] = system: Human immunodeficiency virus 1; assay: Antiviral activity against HIV-1 harboring E138K mutant infected in human MT4 cells […]; assay type: functional, organism-based; settings: Human immunodeficiency virus 1, MT4
[25] = system: Human immunodeficiency virus 1; assay: Antiviral activity against HIV-1 harboring Y188L mutant infected in human MT4 cells assessed as inhibition of virus-induced cytopathic effect by MTT assay; settings: Human immunodeficiency virus 1, MT4
[26] = system: Human immunodeficiency virus 1; assay: Antiviral activity against HIV-1 harboring L100I mutant infected in human MT4 cells […]; assay type: functional, organism-based; settings: Human immunodeficiency virus 1, MT4
[27] = Acute toxicity in ICR mouse assessed as change in ALT level at 2 g/Kg, po measured after 14 days; assay type: organism-based; settings: in vivo, 2000 mg/kg, 336 h, time 14 day; summary of the method: as §3
[28] = Stability in human plasma assessed as parent compound remaining measured at 120 mins; assay type: ADME, cell-free; settings: read-out: Stability
[29] = Acute toxicity in ICR mouse assessed as change in AST level at 2 g/Kg, po measured after 14 days; assay type: organism-based; settings: in vivo, 2000 mg/kg, 336 h, time 14 day; summary of the method: as §3
[30] = Acute toxicity in ICR mouse assessed as liver lesion at 2 g/Kg, po measured after 14 days; assay type: organism-based; settings: in vivo, 2000 mg/kg, 336 h, time 14 day; summary of the method: as §1
[31] = Selectivity index, ratio of CC50 for cytotoxicity against human MT4 cells to EC50 for antiviral activity against wild type HIV-1 IIIB infected in human MT4 cells; assay type: toxicity, cell-based; settings: read-out: Ratio CC50/EC50
Summary of the method: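 Selectivity index calculated as CC50/EC50 ratio, both values from MTT viability readout in MT-4 cells, antiviral arm using wild-type HIV-1 IIIB.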

[32] = system: Human immunodeficiency virus 1; assay: Antiviral activity against HIV-1 harboring K103N mutant infected in human MT4 cells […]; assay type: functional, organism-based; settings: Human immunodeficiency virus 1, MT4
[33] = Acute toxicity in ICR mouse assessed as change in UREA level at 2 g/Kg, po measured after 14 days; assay type: organism-based; settings: in vivo, 2000 mg/kg, 336 h, time 14 day; summary of the method: as §3
[34] = Stability in human plasma assessed as parent compound remaining measured at 30 mins; assay type: ADME, cell-free; settings: read-out: Stability
[35] = Acute toxicity in ICR mouse assessed as […] kidney at 2 g/Kg, po measured after 14 days; assay type: organism-based; settings: in vivo, 2000 mg/kg, 336 h, time 14 day; summary of the method: as §1

## COc1cc(-c2ccc(C#N)cc2)ccc1/C(=N\N)c1ccnc(Nc2ccc(C#N)cc2)n1
[1]
  Activity: Non-toxic
[2]
  EC50: 22 nM
[3]
  remaining at 1 h: 101%
[4]
  IC50: 81 nM
[5]
  Activity: Non-toxic
[6]
  Ratio EC50: 8.6
[7]
  Activity: Non-toxic
[8]
  Activity: Non-toxic
[9]
  remaining at 0.25 h: 104%
[10]
  EC50: 5 nM
[11]
  Activity: Non-toxic
[12]
  Activity: Non-toxic
[13]
  Activity: Non-toxic
[14]
  Ratio EC50: 2
[15]
  half-life: > 300 min
[16]
  Ratio EC50: 7.5
[17]
  remaining at 5 h: 94.7%
[18]
  Activity: Non-toxic
[19]
  microsomal CLint: 37 µL/min/mg
[20]
  Activity: Non-toxic
[21]
  CC50: 54000 nM
[22]
  remaining at 0 min: 100%
[23]
  half-life: 37.5 min
[24]
  EC50: 21 nM
[25]
  EC50: 148 nM
[26]
  EC50: 7 nM
[27]
  Activity: Non-toxic
[28]
  remaining at 2 h: 98.2%
[29]
  Activity: Non-toxic
[30]
  Activity: Non-toxic
[31]
  selectivity ratio: 11000
[32]
  EC50: 10 nM
[33]
  Activity: Non-toxic
[34]
  remaining at 0.5 h: 101%
[35]
  Activity: Non-toxic
